Assay outcomes deposited in PubChem by several laboratories.
Calb FLC: C. albicans growth inhibition with fluconazole, primary screen, CaCi-2 strain, Alamar Blue fluorescence. 300,000 tested, 0.57% active. C. albicans CaCi-2 (fluconazole-resistant clinical isolate) + fluconazole, 48 h. growth inhibition, % (no concentration beside the values);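 active = growth inhibition above about 58% in most replicates, limit read from the data, passing the limit was not always enough; inconclusive = exactly half the replicates above a set limit; inactive = most replicates below a set limit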;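 note: all wells also contain fluconazole at 8 µg/ml as a sub-toxic cotreatment; 0% = median of DMSO wells and 100% = median of geldanamycin control wells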
NALP1 inh: NALP1 inflammasome inhibitors in reconstituted yeast, colorimetric, S. cerevisiae, triplicate retest; S. cerevisiae NALP1/ASC/caspase-1 growth, X-gal OD620, 72 h; inhibition, % at 10 µM; 280,000 tested, 0.61% active; AID 2071, 2009; in the data active = inhibition mostly above about 24%, no sharp cut-off; inactive = mostly below about 32%
PolyA inh: polyadenylation inhibitors in yeast reporter cells, primary screen, luminescence, S. cerevisiae. S. cerevisiae SKY197-pL101 polyadenylation reporter, beta-gal luminescence; efflux-impaired pdr1/pdr3 knockout yeast; score 100 = 6 SD above DMSO. activity score, % at 12 µM. 300,000 tested, 0.02% active;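 active = lowest replicate activity score at least 50, where 100 means six control SD above control mean; inconclusive = lowest score under 50 but half or more replicates reach 50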;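 note: yeast exposed to compound for 9 h at 30 °C; higher score means more reporter readthrough which indicates perturbed polyadenylation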
NALP3 yeast inh: NALP3 inflammasome inhibitors in reconstituted yeast, primary screen, luminescence, uHTS. Yeast reconstituted NLRP3/ASC/caspase-1, beta-gal luminescence, 24 h. inhibition, % at 10 µM. 330,000 tested, 0.39% active. AID 2825, 2010;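 active = inhibition of 50% or more; inactive = inhibition below 50%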;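 note: plate controls were induced DMSO wells for no effect and uninduced yeast grown without galactose for full effect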
L major viab: Leishmania major promastigote growth inhibition, primary screen | inhibition, % at 10 µM | 200,000 tested, 9% active | AID 1063, 2008 | Leishmania major promastigotes, resazurin fluorescence viability; in the data active = inhibition above about 50%;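 note: promastigotes grown with compound for 44 hours at 28 °C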
T cruzi inh: inhibitors of intracellular T. cruzi growth, primary screen, luminescence, NIH3T3 host cells; T. cruzi beta-gal in NIH3T3, 90 h; AID 1885, 2009; 300,000 tested, 1.4% active; inhibition, % (concentration not given with the values);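 active = mean inhibition across valid replicates above about 55%, limit read from the data; inconclusive = mean below that limit but half or more replicates reach it; inactive = mean below it, under half of replicates reach it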;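 note: signal also drops with host cell toxicity which is not excluded here; 0% = plate median of DMSO wells and 100% = zero luminescence signal; higher percent means less beta-gal luminescence so fewer parasites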
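System: NIH/3T3 fibroblasts plus reporter T. cruzi. Medium: DMEM plus 2% FBS. Probe or stimulus: 5000 reporter trypomastigotes per well. Compound: single 50 nL compound addition per well in DMSO. Incubation: co-culture of at least 90 h after 3 h attachment. Detection: GalScreen β-gal luminescence, detergent lysis, 60 min. Evaluation: parasite load inhibition, %.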
An asterisk follows results filed as active; ? = inconclusive; · = no result given. The sample as a whole holds a higher share of hits than the screen did.

SMILES	Calb FLC	NALP1 inh	PolyA inh	NALP3 yeast inh	L major viab	T cruzi inh
O=C(CCl)N(CCc1ccccc1)CCc1ccccc1	-12	2	-10	-2	·	56*
CC(=O)/C(=C/c1ccccc1)C(=O)Nc1ccccc1C	17	-1	-20	36	96*	4
O=C(Nc1ccc(F)cc1)c1ccc(C(=O)N2CCOCC2)cc1	-12	·	8	9	·	-2
O=C(CN1CCCC1)N1CCCc2c1c(=O)oc1ccc(OCc3ccccc3)cc21	13	29*	5	7	12	10
O=c1c(Cl)c2oc3ccccc3nc-2c2ccccc12	35	-14	-20	11	81*	-20
O=C(Nc1nc(COc2ccccc2)cs1)C12CC3CC(CC(C3)C1)C2	-41	-16	-11	24	100*	?
CCOCc1c(C(=O)NC2=Nc3ccccc3NC(CC)=C2C(=O)OCC)oc2ccccc12	-18	8	18	15	30	56*
Fc1ccc(C(CCCn2nnc(-c3cccnc3)n2)c2ccc(F)cc2)cc1	24	-2	-8	1	16	62*
CCCCN(C)C1CCN(C(=S)Nc2cccc(SC)c2)CC1	-3	9	17	5	90*	44
CCC1CCCCN1C(=O)c1ccc(OC2CCN(Cc3ccccn3)CC2)cc1 (stereo not given)	7	9	-9	18	·	9
CCOc1ccccc1N(CC(=O)NCCc1ccc(OC)c(OC)c1)S(=O)(=O)c1ccccc1	-5	1	19	-1	·	10
CCOc1ccc(NC(=O)C(C)Oc2ccccc2C(=O)Nc2ccc(C)c(Cl)c2)cc1 (stereo not given)	22	15	-8	22	39	72*
CN(C)CCC1Sc2ccccc2Oc2ccccc21 (stereo not given)	-1	16	27	16	100*	26
C=C(C)C1CC=C(CN2CCC(C(=O)OCC)CC2)CC1 (stereo not given)	-30	1	-21	17	95*	8
CCCCN(C)Cc1c(O)ccc2c(-c3ccccc3)cc(=O)oc12	1	18	4	15	65*	-2
C=CCN(CC=C)S(=O)(=O)c1ccc(NC(=S)NC(=O)/C=C/c2ccccc2)cc1	4	27*	-14	7	-8	-2
CC(C)Cn1[nH]c2c3c(ccc2c1=O)C(=O)c1ccccc1C3=O	0	-3	8	30	90*	-2
Cc1nnc(SCC(=O)Nc2nccs2)n(N)c1=O	-29	19	9	8	0	-11
Cc1ccc(NC(=O)c2cnccn2)cc1S(=O)(=O)N(C)C	-8	30	3	5	83*	-7
COc1cccc(C2[C@H](C)C3(CCN2C)OCCO3)c1 (stereo not given in full)	29	26	0	1	-3	-13
Nc1ccccc1C(=O)N1CCCC1	1	12	3	20	-6	3
CCN(CC)S(=O)(=O)c1cccc(-c2cn3cc(C)ccc3n2)c1	9	16	-2	-11	85*	18
COc1cccc(CN(C(=O)c2cc3ccccc3oc2=O)C2CC2)c1	90*	-4	-3	12	14	-4
Cc1cc(SCC(=O)N/N=C/c2ccc(O)cc2O)c(C)cc1Br	101*	8	-8	16	100*	62*
CCCCC(=O)Nc1cccc(NC(=S)NC(=O)Cc2ccccc2)c1	-12	4	5	3	52*	-20
SMILES	Calb FLC	NALP1 inh	PolyA inh	NALP3 yeast inh	L major viab	T cruzi inh
CC1CCN(CCc2nc3cc(NS(=O)(=O)c4ccccc4)ccc3n2C)CC1	25	16	13	-6	20	17
O=C(CN1CCN(c2ccccc2)CC1)N1CCc2[nH]c3ccccc3c2C1	·	-2	·	2	91*	·
COc1ccccc1NS(=O)(=O)c1cc(NC(=O)/C=C/c2cccs2)ccc1N1CCOCC1	4	·	-3	16	99*	27
CSc1ncccc1C(=O)N1CCCC(N2CCN(c3ccccc3F)CC2)C1 (stereo not given)	-7	26	22	13	·	3
Cc1ccc(C(=O)/C=C/c2ccc3ncccc3c2)cc1	45	6	3	36	·	-11
O=C(O)c1cccc(S(=O)(=O)N2CCN(Cc3ccc4c(c3)OCO4)CC2)c1	-13	8	24	11	·	-6
CS(=O)(=O)N(CC(=O)N1CCc2ccccc2C1)c1ccc(Cl)cc1F	3	0	-17	·	·	6
CCn1ncc(Br)c1C(=O)N(C)C12CC3CC(CC(C3)C1)C2	-5	2	-6	15	51*	22
CCOC(=O)c1ccc(NC(=O)c2ccc(CO)c(C(=O)NC3CCN(C(=O)OCC)CC3)c2)cc1	104*	13	22	-8	-1	-3
Cc1ccc2c(c1)S/C(=C\c1cccc[n+]1C)N2CCO	-19	6	-5	9	·	46
Cc1ccc(Nc2nc(N)nc(CN3CCC(C)CC3)n2)c(C)c1	-3	·	27	13	62*	7
COc1cc(C#N)c(NC(=O)CN2CCN(CCO)CC2)cc1OC	-19	4	14	-9	5	-15
Cc1ccc(C(=O)N/C(=C\c2ccc(-c3ccccc3[N+](=O)[O-])o2)C(=O)NCCCN(C)C)cc1	11	3	7	24	·	16
COC(=O)[C@]1(C)N[C@H](CN(C)C(=O)Nc2ccccc2)[C@@H]2C(=O)N(Cc3ccccc3)C(=O)[C@@H]21	·	·	·	9	·	·
CC1=NN(c2ccc(C(=O)OC(C)C)cc2)C(=O)/C1=C\C=C\c1ccco1	11	14	-7	13	76*	0
CC(=O)Nc1ccc(OCC(O)CNC2CCCC2)cc1 (stereo not given)	-11	-15	5	23	-3	-34
Cc1ccc(C(=O)N/C(=C\c2ccc(Cl)cc2)C(=O)NCCCN2CCOCC2)cc1	2	12	14	6	2	-1
Cc1ccc(S(=O)(=O)Nc2ccccc2CNc2ccc(Br)cn2)cc1	41	26	2	-7	9	16
